ChEMBL document CHEMBL1128256, “Synthesis, biological evaluation, and structure analysis of a series of new 1,5-anhydrohexitol nucleosides” (J Med Chem, 1995)
In brackets after ≈: the same amount, converted by molar mass.

How the values were obtained:
E6SM [1] = experiment: Tested for the minimum inhibitory concentration required to reduce herpes simplex virus type 2 (HSV-2) strain G induced cytopathogenicity by 50%.; assay type: functional; conditions: Homo sapiens
Procedure, shortened: (§1)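 Inhibition of virus-induced cytopathogenicity in human embryonic skin-muscle (E6SM) fibroblasts seeded in 96-well trays. Viruses were HSV-1 (KOS, F, McIntyre), TK- HSV-1 B2006, TK-/TK+ HSV-1 clinical isolate VMW-1837 and HSV-2 (G, 196, Lyons). […] MCC is the lowest concentration giving microscopically detectable alteration of normal cell morphology; highest concentration tested was 400 µg/mL.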

HEL [2] = experiment: Tested for the inhibitory concentration required to reduce cytomegalovirus (CMV) strain Davis plaque formation by 50%.; assay type: functional, cell-based; conditions: Homo sapiens
Procedure, shortened: (§2)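 Virus plaque formation assay in human embryonic lung (HEL) cells seeded in 96-well trays. Targets were TK+ VZV (Oka, YS), TK- VZV (07/1, YS/R) and CMV (AD169, Davis). Value is the concentration that reduces plaque number by 50%. Cytotoxicity in HEL cells was taken as the concentration that reduces cell growth by 50%.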

HEL [3] = experiment: Tested for the inhibitory concentration required to reduce TK+ Varicella-Zoster virus (TK+ VZV) strain OKA plaque formation by 50%.; assay type: functional, cell-based; conditions: Homo sapiens
E6SM [4] = experiment: Tested for the minimum inhibitory concentration required to reduce herpes simplex virus type 1 (TK- / TK+ HSV-1) strain VMW-1837 induced cytopathogenicity by 50%.; assay type: functional; conditions: Homo sapiens; procedure, shortened: as §1
E6SM [5] = experiment: Tested for the minimum inhibitory concentration required to reduce herpes simplex virus type 2 (HSV-2) strain 196 induced cytopathogenicity by 50%.; assay type: functional; conditions: Homo sapiens; procedure, shortened: as §1
E6SM [6] = experiment: Tested for the minimum inhibitory concentration required to reduce thymidine kinase deficient herpes simplex virus type 1 (TK- HSV-1) strain B2006 induced cytopathogenicity by 50%.; assay type: functional; conditions: Homo sapiens; procedure, shortened: as §1
E6SM [7] = experiment: Tested for the minimum cytotoxic concentration required to cause a microscopically detectable alteration of normal cell morphology in human embryonic skin muscle (E6SM) fibroblast cell cultures.; assay type: functional; procedure, shortened: as §1
E6SM [8] = experiment: Tested for the minimum inhibitory concentration required to reduce vesicular stomatitis virus(VSV) induced cytopathogenicity by 50%; assay type: functional; conditions: Homo sapiens
E6SM [9] = experiment: Tested for the minimum inhibitory concentration required to reduce herpes simplex virus type 1 (HSV-1) strain McIntyre induced cytopathogenicity by 50%.; assay type: functional; conditions: Homo sapiens; procedure, shortened: as §1
HEL [10] = experiment: Tested for the inhibitory concentration required to reduce TK+ Varicella-Zoster virus (TK+ VZV) strain YS plaque formation by 50%; assay type: functional, cell-based; conditions: Homo sapiens
E6SM [11] = experiment: Tested for the minimum inhibitory concentration required to reduce herpes simplex virus type 1 (HSV-1) strain F induced cytopathogenicity by 50%.; assay type: functional; conditions: Homo sapiens; procedure, shortened: as §1
E6SM [12] = experiment: Tested for the minimum inhibitory concentration required to reduce herpes simplex virus type 1 (HSV-1) strain KOS induced cytopathogenicity by 50%.; assay type: functional; conditions: Homo sapiens; procedure, shortened: as §1
E6SM [13] = experiment: Tested for the minimum inhibitory concentration required to reduce vaccinia virus(VV) induced cytopathogenicity by 50%.; assay type: functional; conditions: Homo sapiens
E6SM [14] = experiment: Tested for the minimum inhibitory concentration required to reduce herpes simplex virus type 2 (HSV-2) strain Lyons induced cytopathogenicity by 50%.; assay type: functional; conditions: Homo sapiens; procedure, shortened: as §1
HEL [15] = experiment: Tested for the inhibitory concentration required to reduce cytomegalovirus (CMV) strain AD-169 plaque formation by 50%.; assay type: functional, cell-based; conditions: Homo sapiens; procedure, shortened: as §2
HEL [16] = experiment: Tested for the cytotoxic concentration, required to reduce cell growth by 50% in human embryonic lung (HEL) cells.; assay type: functional; procedure, shortened: as §2
HEL [17] = experiment: Tested for the inhibitory concentration required to reduce thymidine kinase deficient Varicella-Zoster virus (TK- VZV) strain YS/R plaque formation by 50%.; assay type: functional, cell-based; conditions: Homo sapiens
E6SM [18] = experiment: Tested for the minimum inhibitory concentration required to reduce herpes simplex virus type 2 (HSV-2) strain 196 induced cytopathogenicity by 50%; assay type: functional; conditions: Homo sapiens; procedure, shortened: as §1
HEL [19] = experiment: Tested for the inhibitory concentration required to reduce thymidine kinase deficient Varicella-Zoster virus (TK-VZV) strain YS/R plaque formation by 50%; assay type: functional, cell-based; conditions: Homo sapiens; procedure, shortened: as §2
HEL [20] = experiment: Tested for the cytotoxic concentration, required to reduce cell growth by 50% in human embryonic lung (HEL) cells; assay type: functional; procedure, shortened: as §2
HEL [21] = experiment: Tested for the inhibitory concentration required to reduce TK+ Varicella-Zoster virus (TK+VZV) strain YS plaque formation by 50%; assay type: functional, cell-based; conditions: Homo sapiens; procedure, shortened: as §2
HEL [22] = experiment: Tested for the inhibitory concentration required to reduce thymidine kinase deficient Varicella-Zoster virus (TK-VZV) strain 07/1 plaque formation by 50%; assay type: functional, cell-based; conditions: Homo sapiens; procedure, shortened: as §2
HEL [23] = experiment: Tested for the inhibitory concentration required to reduce TK+varicella-zoster virus (TK+ VZV) strain OKA plaque formation by 50%; assay type: functional, cell-based; conditions: Homo sapiens; procedure, shortened: as §2
E6SM [24] = experiment: Tested for the minimum cytotoxic concentration required to cause a microscopically detectable alteration of normal cell morphology in human embryonic skin muscle (E6SM) fibroblast cell cultures; assay type: functional
Procedure, shortened: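 Cytotoxicity in human embryonic skin-muscle (E6SM) fibroblasts seeded in 96-well trays, scored microscopically as altered normal cell morphology. Tested up to 400 µg/mL.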

E6SM [25] = experiment: Tested for the minimum inhibitory concentration required to reduce herpes simplex virus type 1 (HSV-1) strain McIntyre induced cytopathogenicity by 50%; assay type: functional; conditions: Homo sapiens; procedure, shortened: as §1
E6SM [26] = experiment: Tested for the minimum inhibitory concentration required to reduce herpes simplex virus type 1 (HSV-1) strain KOS induced cytopathogenicity by 50%; assay type: functional; conditions: Homo sapiens; procedure, shortened: as §1
E6SM [27] = experiment: Tested for the minimum inhibitory concentration required to reduce herpes simplex virus type 2 (HSV-2) strain G induced cytopathogenicity by 50%; assay type: functional; conditions: Homo sapiens; procedure, shortened: as §1
E6SM [28] = experiment: Tested for the minimum inhibitory concentration required to reduce herpes simplex virus type 1 (TK/ TK+HSV-1) strain VMW-1837 induced cytopathogenicity by 50%; assay type: functional; conditions: Homo sapiens; procedure, shortened: as §1
HEL [29] = experiment: Tested for the inhibitory concentration required to reduce cytomegalovirus (CMV) strain AD-169 plaque formation by 50%; assay type: functional, cell-based; conditions: Homo sapiens; procedure, shortened: as §2
E6SM [30] = experiment: Tested for the minimum inhibitory concentration required to reduce herpes simplex virus type 2 (HSV-2) strain Lyons induced cytopathogenicity by 50%; assay type: functional; conditions: Homo sapiens; procedure, shortened: as §1
HEL [31] = experiment: Tested for the inhibitory concentration required to reduce cytomegalovirus (CMV) strain Davis plaque formation by 50%; assay type: functional, cell-based; conditions: Homo sapiens; procedure, shortened: as §2
E6SM [32] = experiment: Tested for the minimum inhibitory concentration required to reduce thymidine kinase deficient herpes simplex virus type 1 (TK- HSV-1) strain B2006 induced cytopathogenicity by 50%; assay type: functional; conditions: Homo sapiens; procedure, shortened: as §1
HEL [33] = experiment: Tested for the inhibitory concentration required to reduce thymidine kinase deficient Varicella-Zoster virus (TK- VZV) strain 07/1 plaque formation by 50%.; assay type: functional, cell-based; conditions: Homo sapiens
E6SM [34] = experiment: Tested for the minimum inhibitory concentration required to reduce thymidine kinase deficient herpes simplex virus type 1 (TK- / TK+ HSV-1) strain VMW-1837 induced cytopathogenicity by 50%.; assay type: functional; conditions: Homo sapiens; procedure, shortened: as §1
HEL [35] = experiment: Tested for the inhibitory concentration required to reduce thymidine kinase plus Varicella-Zoster virus (TKplus VZV) strain OKA plaque formation by 50%.; assay type: functional, cell-based; conditions: Homo sapiens; procedure, shortened: as §2

Row | SMILES | MIC (E6SM [1]) | IC50 (HEL [2]) | IC50 (HEL [3]) | MIC (E6SM [4]) | MIC (E6SM [5]) | MIC (E6SM [6]) | MCC (E6SM [7]) | MIC (E6SM [8]) | MIC (E6SM [9]) | IC50 (HEL [10]) | MIC (E6SM [11]) | MIC (E6SM [12]) | MIC (E6SM [13]) | MIC (E6SM [14]) | IC50 (HEL [15]) | CC50 (HEL [16]) | IC50 (HEL [17]) | IC50 (HEL [33]) | also measured
1 | Nc1nc(=O)n(C2COC(CO)C(O)C2)cc1I (stereo not drawn) | 7 µg/mL (≈ 19.1 µM) | > 40 µg/mL | > 40 µg/mL | 70 µg/mL (≈ 191 µM) | 20 µg/mL (≈ 54.5 µM) | 300 µg/mL (≈ 817 µM) | > 400 µg/mL | > 400 µg/mL | 2 µg/mL (≈ 5.45 µM) | > 40 µg/mL | 0.7 µg/mL (≈ 1.91 µM) | 2 µg/mL (≈ 5.45 µM) | 150 µg/mL (≈ 409 µM) | 20 µg/mL (≈ 54.5 µM) | > 40 µg/mL | > 50 µg/mL | 7.6 µg/mL (≈ 20.7 µM) |  | 
2 | OCC1OCC(n2cnc3c(O)ncnc32)CC1O (stereo not drawn) |  |  |  |  |  |  |  |  |  |  | 300 µg/mL (≈ 1130 µM) |  |  |  |  |  |  |  | MIC (E6SM [18]): 300 µg/mL (≈ 1130 µM); IC50 (HEL [19]): > 40 µg/mL; CC50 (HEL [20]): > 50 µg/mL; IC50 (HEL [21]): 25 µg/mL (≈ 93.9 µM); IC50 (HEL [22]): > 40 µg/mL; IC50 (HEL [23]): > 40 µg/mL; MCC (E6SM [24]): > 400 µg/mL; MIC (E6SM [25]): > 400 µg/mL; MIC (E6SM [26]): > 400 µg/mL; MIC (E6SM [27]): > 400 µg/mL; MIC (E6SM [28]): 300 µg/mL (≈ 1130 µM); IC50 (HEL [29]): > 40 µg/mL; MIC (E6SM [30]): 300 µg/mL (≈ 1130 µM); IC50 (HEL [31]): > 40 µg/mL; MIC (E6SM [32]): > 400 µg/mL
3 | Nc1nc(=O)n(C2COC(CO)C(O)C2)cc1F (stereo not drawn) | 2 µg/mL (≈ 7.71 µM) | 0.5 µg/mL (≈ 1.93 µM) |  |  |  | 0.07 µg/mL (≈ 0.27 µM) | > 400 µg/mL | > 200 µg/mL |  | 3.5 µg/mL (≈ 13.5 µM) |  | 0.2 µg/mL (≈ 0.771 µM) | 0.2 µg/mL (≈ 0.771 µM) |  | 0.9 µg/mL (≈ 3.47 µM) | 2 µg/mL (≈ 7.71 µM) | 7 µg/mL (≈ 27 µM) | 5 µg/mL (≈ 19.3 µM) | MIC (E6SM [34]): 2 µg/mL (≈ 7.71 µM); IC50 (HEL [35]): 2.9 µg/mL
4 | O=c1[nH]c(=O)n(C2COC(CO)C(O)C2)cc1/C=C/Br (stereo not drawn) | 150 µg/mL (≈ 432 µM) | 23 µg/mL (≈ 66.3 µM) | 1.4 µg/mL (≈ 4.03 µM) | 70 µg/mL (≈ 202 µM) | 70 µg/mL (≈ 202 µM) | > 100 µg/mL | > 400 µg/mL |  | 0.4 µg/mL (≈ 1.15 µM) | 1.4 µg/mL (≈ 4.03 µM) | 2 µg/mL (≈ 5.76 µM) | 0.4 µg/mL (≈ 1.15 µM) |  | 70 µg/mL (≈ 202 µM) | > 10 µg/mL | 50 µg/mL (≈ 144 µM) | 40 µg/mL (≈ 115 µM) | 20 µg/mL (≈ 57.6 µM) | 
